From PubChem
Hits are enriched below; roughly 4.1% of the tested compounds scored in any of these assays.
KCNQ1 pot: human KCNQ1 channel potentiation or activation | CHO-K1 KCNQ1, thallium flux FluxOR fluorescence; stronger effect = higher value | hit rate 0.35% among 310,000 | B-score at 10 µM | AID 2648;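 active means fluorescence ratio B-score, a plate-corrected score, at least three library SD, with initial intensity B-score within 5 SD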
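Doses: Single concentration per compound, DMSO matched to controls | Test system: KCNQ1-transfected CHO-K1 cells | Timing: 90 min dye loading and 20 min compound exposure, both at room temperature | Measured by: Kinetic FluxOR thallium fluorescence, 10-s 1-Hz baseline, 110-s post-stimulus read | Medium: Assay buffer with matched DMSO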
KCNK9 inh: human KCNK9 channel inhibition; HEK293 KCNK9, FluxOR thallium flux fluorescence; stronger effect = lower value; B-score at 10 µM; hit rate 1.2% among 310,000;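 active means ratio B-score over 3 SD below the library mean, with starting fluorescence within 5 SD of its mean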;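 further: negative B-score means less thallium flux so channel inhibition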
hERG rescue: hERG (human) protection from proarrhythmic block; Q12809; hit rate 0.51% among 310,000; CHO-hERG, FluxOR thallium flux, dofetilide IC70 present; AID 1511; activation (rescue from dofetilide block), less the hit threshold, % at 10 µM;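 active means activation above the mean of controls blocked by dofetilide plus 5 SD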;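 further: thallium influx through hERG after potassium depolarization seen as dye fluorescence rise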
Target sequence (Q12809 whole entry, looked up): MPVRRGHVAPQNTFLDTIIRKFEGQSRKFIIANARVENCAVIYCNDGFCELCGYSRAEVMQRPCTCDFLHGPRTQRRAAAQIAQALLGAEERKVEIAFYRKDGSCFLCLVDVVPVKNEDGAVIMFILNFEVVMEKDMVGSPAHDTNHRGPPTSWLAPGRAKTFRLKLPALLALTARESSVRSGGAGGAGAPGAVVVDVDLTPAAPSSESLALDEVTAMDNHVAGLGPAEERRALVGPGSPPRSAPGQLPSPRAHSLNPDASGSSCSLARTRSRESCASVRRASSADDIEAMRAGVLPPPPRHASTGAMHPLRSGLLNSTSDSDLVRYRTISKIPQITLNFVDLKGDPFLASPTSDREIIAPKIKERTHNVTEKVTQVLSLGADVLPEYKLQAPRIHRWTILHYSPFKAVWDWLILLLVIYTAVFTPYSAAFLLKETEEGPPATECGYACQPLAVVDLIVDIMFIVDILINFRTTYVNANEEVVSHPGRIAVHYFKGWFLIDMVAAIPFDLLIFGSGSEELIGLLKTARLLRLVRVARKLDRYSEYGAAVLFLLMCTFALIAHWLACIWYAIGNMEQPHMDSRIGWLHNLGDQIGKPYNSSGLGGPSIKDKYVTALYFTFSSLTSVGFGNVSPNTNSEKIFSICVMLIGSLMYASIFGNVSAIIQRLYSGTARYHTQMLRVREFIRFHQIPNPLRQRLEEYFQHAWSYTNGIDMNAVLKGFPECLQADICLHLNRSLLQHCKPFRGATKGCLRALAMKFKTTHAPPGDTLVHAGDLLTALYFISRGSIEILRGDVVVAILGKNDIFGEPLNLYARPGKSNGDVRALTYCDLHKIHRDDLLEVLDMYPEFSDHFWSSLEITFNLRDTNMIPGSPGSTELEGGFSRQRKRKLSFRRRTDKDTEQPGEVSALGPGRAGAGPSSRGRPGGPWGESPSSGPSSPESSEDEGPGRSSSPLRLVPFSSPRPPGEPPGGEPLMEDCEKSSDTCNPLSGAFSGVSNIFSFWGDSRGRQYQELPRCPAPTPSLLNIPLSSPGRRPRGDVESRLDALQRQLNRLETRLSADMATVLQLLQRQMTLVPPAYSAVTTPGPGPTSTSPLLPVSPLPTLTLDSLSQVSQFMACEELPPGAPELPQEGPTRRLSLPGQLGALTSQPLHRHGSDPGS
KCNQ1 inh: blocks the human KCNQ1 potassium channel | P51787 | B-score at 10 µM | CHO-K1 KCNQ1, FluxOR thallium flux fluorescence; stronger effect = higher value | AID 2642 | hit rate 1.3% among 310,000;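 active means compounds whose thallium flux B-score, printed positive for inhibition, exceeds three library SD while starting fluorescence stays within three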;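 further: channel opened by potassium depolarization with thallium stimulus after 20 min compound exposure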
KCC2 mod: KCC2 (human) Cl- transport modulation. Q9H2X9. KCC2 cells, thallium flux FluoZin-2 fluorescence. B-score of Tl+ flux slope (higher = more flux/activation; lower = inhibition) at 10 µM. hit rate 2.2% among 190,000. AID 1456;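 active means thallium flux slope and its plate-corrected score both differing from the plate sample mean at a set confidence after two filtering rounds, in either direction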;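 further: slope of fluorescence scaled to starting intensity during 10 to 20 s after thallium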
KCNK3 block: human KCNK3 channel inhibition, primary screen; AID 602410; O14649; hit rate 0.84% among 340,000; B-score at 10 µM; CHO-KCNK3 thallium flux, FluxOR fluorescence; stronger effect = lower value;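 active means B-score under library mean minus 4 SD, starting fluorescence ratio at most library mean plus 5 SD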;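 further: more negative B-score means stronger inhibition of thallium flux through KCNK3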
KCNK9 block conf: human KCNK9 inhibitor confirmation. inhibition, % at 10 µM. HEK293 KCNK9 cells, FluxOR thallium flux fluorescence. hit rate 43% among 4,900. shares compounds with KCNK9 inh;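 active means thallium signal inhibited by more than 5 SD of the compound-free buffer control wells, on both duplicate plates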;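 further: 0% = assay buffer control wells without compound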
Kir21 sel: mouse Kir2.1 off-target activity of KCNK9 modulators. hit rate 4% among 4,900. shares compounds with KCNK9 inh. inhibition, % at 10 µM. Kir2.1 cells, FluxOR thallium flux fluorescence. AID 492993;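 active means thallium signal drop more than 5 SD beyond the mean of the no-compound control wells, seen in both duplicate plates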;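 further: signal is fluorescence rise after thallium addition divided by baseline fluorescence; plate controls were assay buffer only for no effect and full block by chlorpromazine control for full effect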
KCNK9 uninduced: non-induced cell nonspecific activity of KCNK9 modulators; shares compounds with KCNK9 inh; non-induced KCNK9-HEK293, FluxOR thallium flux; inhibition, % at 10 µM; hit rate 40% among 4,900;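 active means thallium signal drop beyond 5 SD of the untreated control mean, on both duplicate plates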;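 further: plate controls were buffer only IC0 wells for no effect and SID17386958 at its maximal inhibitory level for full effect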
* marks the source's active call; other numbers are inactive results; i = inactive; x = no result shown.

SMILES	KCNQ1 pot	KCNK9 inh	hERG rescue	KCNQ1 inh	KCC2 mod	KCNK3 block	KCNK9 block conf	Kir21 sel	KCNK9 uninduced
O=C(N/N=C/c1cccnc1)c1ccccc1Br	i	i	2	i	x	i	x	x	x
O=[N+]([O-])c1ccc(S(=O)(=O)Nc2ccc3c(c2)OCCO3)cc1	i	-8.1*	-10	i	x	i	i	i	i
O=C(NCc1ccccc1)C1=C[C@H](c2ccc(Br)cc2)C[C@H](OCc2ccc(CO)cc2)O1	i	i	-11	i	-1.3	i	i	i	i
Cc1ccc(NS(=O)(=O)c2cccc(C(=O)NCC(c3ccco3)N3CCCC3)c2)cc1 (stereo not drawn)	x	x	x	x	x	i	x	x	x
CCCCN(CC)Cc1c(O)ccc2c3c(c(=O)oc12)CCC3	i	i	-13	i	-0.27	i	x	x	x
O=C1C=CC(=Nc2ccc(F)cc2)O1	x	x	x	x	x	i	x	x	x
O=[N+]([O-])c1ccc(COc2cccc(CNc3ccc(Br)cc3)c2)cc1	i	-10*	-16	i	1.5	i	i	i	37%*
O=[N+]([O-])c1cc(CN2CCN(c3cccc(C(F)(F)F)c3)CC2)c2cccnc2c1O	i	i	-3	i	0.091	i	i	i	i
O=C(COc1ccc(S(=O)(=O)N2CCOCC2)cc1)NCC1CCCO1 (stereo not drawn)	i	i	-5	i	x	i	x	x	x
Cc1[nH]c2c(ccc3cccnc32)c1C	i	i	-9	i	-0.31	i	x	x	x
CCOC(=O)C1CCN(C(=O)c2oc3ccc(S(=O)(=O)N4CC(C)CC(C)C4)cc3c2C)CC1 (stereo not drawn)	i	i	-6	i	-1.6	i	i	i	i
Cc1cc(NC(=O)Cn2nc(-c3cccs3)ccc2=O)cc(C)c1Br	i	-8.3*	-2	i	x	i	36%*	i	26%*
O/N=C/c1cc(Br)ccc1OCc1cccc(F)c1	i	-8.9*	-8	i	-0.01	i	46%*	i	34%*
COc1ccc(C(=O)Oc2ccc(N(C)S(=O)(=O)c3ccccc3)cc2)cc1[N+](=O)[O-]	i	i	-5	i	x	i	x	x	x
O=S(=O)(Nc1nc(SCc2ccc(Cl)cc2)n[nH]1)c1ccc(F)cc1	i	-11*	-6	i	-0.98	i	28%*	38%*	42%*
CCc1ccc(NC(=O)CSc2nc3ccccc3nc2N2CCCC2)cc1	i	i	-10	6*	x	i	i	i	i
Cc1ccc(S(=O)(=O)N/N=C/c2ccc(OS(=O)(=O)c3ccc(C)c([N+](=O)[O-])c3)cc2)cc1	i	i	-10	i	-0.3	i	i	i	i
COc1cccc(OC)c1CN1CCCC(C(=O)c2ccccc2SC)C1 (stereo not drawn)	i	i	-24	i	x	i	i	i	i
C/C(=N/N1CCN(Cc2cccc3ccccc23)CC1)c1ccco1	i	i	-13	i	-0.038	i	i	i	i
O=C(OCc1ccccc1Cl)c1ccccc1C(=O)c1ccccc1	i	-8.7*	-5	i	x	i	i	41%*	38%*
COc1ccc(/C=C/c2nc(-c3ccccc3O)n[nH]2)cc1OC	i	i	2	i	0.21	i	i	i	i
COc1ccc(/C=C2\SC(=S)N(C(Cc3ccccc3)C(=O)O)C2=O)cc1 (stereo not drawn)	i	i	-15	i	-1.4	i	i	i	i
CC(C)/C=C/C(=O)N1CCCC(N2CCN(c3ccccc3F)CC2)C1 (stereo not drawn)	i	i	-6	i	x	i	i	i	i
